What was measured:
Bone [1] = assay: Drug uptake in ICR mouse bone at 370 kBq/100 ul, iv at 2 mins by gamma-counting analysis; format: ADME, organism-based, Bone element; conditions: in vivo
Outline: (§1)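 Male ICR mice (5 weeks, about 20 g) got 18F tracer in saline (370 KBq per 100 μL) via tail vein; n = 5 per time point, killed at 2, 10, 30, 60 min. Organs weighed and γ-counted; percent dose per gram wet tissue from comparison with diluted injectate aliquots.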

Brain [2] = assay: Ratio of drug uptake in brain at 2 mins to drug uptake in brain at 60 mins in ICR mouse at 370 KBq/100 ul, iv; format: ADME, organism-based; conditions: in vivo
Outline: (§2)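 Normal male ICR mice (5 weeks, about 20 g) received the ¹⁸F tracer in saline (370 KBq per 100 μL) by tail-vein injection. Groups of n = 5 were killed at 2, 10, 30 and 60 min. Organs were removed, weighed and γ-counted against diluted aliquots of the injectate, giving % dose per gram. Stomach and intestine were expressed per organ. The brain ratio is 2 min/60 min uptake. Values are mean ± SD.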

Stomach [3] = assay: Drug uptake in ICR mouse stomach assessed per organ at 370 kBq/100 ul, iv at 60 mins by gamma-counting analysis; format: ADME, organism-based; conditions: in vivo, 1 h; outline: as §2
Lung [4] = assay: Drug uptake in ICR mouse lung at 370 kBq/100 ul, iv at 60 mins by gamma-counting analysis; format: ADME, organism-based; conditions: in vivo, 1 h; outline: as §1
Spleen [5] = assay: Drug uptake in ICR mouse spleen at 370 kBq/100 ul, iv at 2 mins by gamma-counting analysis; format: ADME, organism-based; conditions: in vivo; outline: as §1
Heart [6] = assay: Drug uptake in ICR mouse heart at 370 kBq/100 ul, iv at 2 mins by gamma-counting analysis; format: ADME, organism-based; conditions: in vivo; outline: as §1
Lung [7] = assay: Drug uptake in ICR mouse lung at 370 kBq/100 ul, iv at 30 mins by gamma-counting analysis; format: ADME, organism-based; conditions: in vivo, 0.5 h; outline: as §1
Bone [8] = assay: Drug uptake in ICR mouse bone at 370 kBq/100 ul, iv at 60 mins by gamma-counting analysis; format: ADME, organism-based, Bone element; conditions: in vivo, 1 h; outline: as §1
Heart [9] = assay: Drug uptake in ICR mouse heart at 370 kBq/100 ul, iv at 60 mins by gamma-counting analysis; format: ADME, organism-based; conditions: in vivo, 1 h; outline: as §1
Brain [10] = assay: Drug uptake in ICR mouse brain at 370 kBq/100 ul, iv at 30 mins by gamma-counting analysis; format: ADME, organism-based; conditions: in vivo, 0.5 h; outline: as §1
Brain [11] = assay: Drug uptake in ICR mouse brain at 370 kBq/100 ul, iv at 10 mins by gamma-counting analysis; format: ADME, organism-based; conditions: in vivo; outline: as §1
Liver [12] = assay: Drug uptake in ICR mouse liver at 370 kBq/100 ul, iv at 30 mins by gamma-counting analysis; format: ADME, organism-based; conditions: in vivo, 0.5 h; outline: as §1
Brain [13] = assay: Drug uptake in ICR mouse brain at 370 kBq/100 ul, iv at 2 mins by gamma-counting analysis; format: ADME, organism-based; conditions: in vivo; outline: as §1
Spleen [14] = assay: Drug uptake in ICR mouse spleen at 370 kBq/100 ul, iv at 10 mins by gamma-counting analysis; format: ADME, organism-based; conditions: in vivo; outline: as §1
Kidney [15] = assay: Drug uptake in ICR mouse kidney at 370 kBq/100 ul, iv at 30 mins by gamma-counting analysis; format: ADME, organism-based; conditions: in vivo, 0.5 h; outline: as §1
Intestine [16] = assay: Drug uptake in ICR mouse intestine assessed per organ at 370 kBq/100 ul, iv at 2 mins by gamma-counting analysis; format: ADME, organism-based; conditions: in vivo
Outline: (§3)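 Male ICR mice (5 weeks, about 20 g) got 18F tracer in saline (370 KBq per 100 μL) via tail vein; n = 5 per time point, killed at 2, 10, 30, 60 min. Organs removed and γ-counted against diluted injectate; expressed as % injected dose per organ.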

Stomach [17] = assay: Drug uptake in ICR mouse stomach assessed per organ at 370 kBq/100 ul, iv at 2 mins by gamma-counting analysis; format: ADME, organism-based; conditions: in vivo; outline: as §3
Heart [18] = assay: Drug uptake in ICR mouse heart at 370 kBq/100 ul, iv at 10 mins by gamma-counting analysis; format: ADME, organism-based; conditions: in vivo; outline: as §1
Brain [19] = assay: Drug uptake in wild type C57BL6 mouse brain at 370 KBq/100 ul after 1 hr by autoradiographic analysis; format: ADME, tissue-based; conditions: in vitro
Outline: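 Paraffin brain sections from 12-month-old male control C57BL6 mice were deparaffinized through xylene and graded ethanol, then held in PBS (0.2 M, pH 7.4) for 30 min. They were incubated with the ¹⁸F tracer (370 KBq per 100 μL) for 1 h at room temperature. Sections were washed in 40% EtOH, rinsed with water for 1 min, dried, and exposed to a phosphor plate for 2 h. The same sections were then stained with thioflavin S.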

Kidney [20] = assay: Drug uptake in ICR mouse kidney at 370 kBq/100 ul, iv at 10 mins by gamma-counting analysis; format: ADME, organism-based; conditions: in vivo; outline: as §1
Heart [21] = assay: Drug uptake in ICR mouse heart at 370 kBq/100 ul, iv at 30 mins by gamma-counting analysis; format: ADME, organism-based; conditions: in vivo, 0.5 h; outline: as §1
Spleen [22] = assay: Drug uptake in ICR mouse spleen at 370 kBq/100 ul, iv at 30 mins by gamma-counting analysis; format: ADME, organism-based; conditions: in vivo, 0.5 h; outline: as §1
Lung [23] = assay: Drug uptake in ICR mouse lung at 370 kBq/100 ul, iv at 2 mins by gamma-counting analysis; format: ADME, organism-based; conditions: in vivo; outline: as §1
Intestine [24] = assay: Drug uptake in ICR mouse intestine assessed per organ at 370 kBq/100 ul, iv at 30 mins by gamma-counting analysis; format: ADME, organism-based; conditions: in vivo, 0.5 h; outline: as §3
Kidney [25] = assay: Drug uptake in ICR mouse kidney at 370 kBq/100 ul, iv at 60 mins by gamma-counting analysis; format: ADME, organism-based; conditions: in vivo, 1 h; outline: as §1
Stomach [26] = assay: Drug uptake in ICR mouse stomach assessed per organ at 370 kBq/100 ul, iv at 10 mins by gamma-counting analysis; format: ADME, organism-based; conditions: in vivo; outline: as §3
Blood [27] = assay: Drug uptake in ICR mouse blood at 370 kBq/100 ul, iv at 2 mins by gamma-counting analysis; format: ADME, organism-based; conditions: in vivo; outline: as §1
Blood [28] = assay: Drug uptake in ICR mouse blood at 370 kBq/100 ul, iv at 30 mins by gamma-counting analysis; format: ADME, organism-based; conditions: in vivo, 0.5 h; outline: as §1
Liver [29] = assay: Drug uptake in ICR mouse liver at 370 kBq/100 ul, iv at 2 mins by gamma-counting analysis; format: ADME, organism-based; conditions: in vivo; outline: as §1
Blood [30] = assay: Drug uptake in ICR mouse blood at 370 kBq/100 ul, iv at 60 mins by gamma-counting analysis; format: ADME, organism-based; conditions: in vivo, 1 h; outline: as §1
[31] = Displacement of [125I]-IMPY from amyloid beta (1 to 42) fibrils after 2 hrs by gamma-counting analysis
Outline: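 Competition binding with aggregated Aβ1-42 fibrils and [125I]IMPY (60000−100000 cpm/100 μL) in 0.05% BSA (1 mL total); inhibitors 10⁻⁴−10^−8.5 M in ethanol. Incubated 37 °C for 2 h, then GF/B vacuum filtration with PBS (0.02 M, pH 7.4) washes and γ counting. Three repeats; IC50 converted to Ki by Cheng−Prusoff.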

Intestine [32] = assay: Drug uptake in ICR mouse intestine assessed per organ at 370 kBq/100 ul, iv at 60 mins by gamma-counting analysis; format: ADME, organism-based; conditions: in vivo, 1 h; outline: as §3
Spleen [33] = assay: Drug uptake in ICR mouse spleen at 370 kBq/100 ul, iv at 60 mins by gamma-counting analysis; format: ADME, organism-based; conditions: in vivo, 1 h; outline: as §1
Stomach [34] = assay: Drug uptake in ICR mouse stomach assessed per organ at 370 kBq/100 ul, iv at 30 mins by gamma-counting analysis; format: ADME, organism-based; conditions: in vivo, 0.5 h; outline: as §3
Bone [35] = assay: Drug uptake in ICR mouse bone at 370 kBq/100 ul, iv at 10 mins by gamma-counting analysis; format: ADME, organism-based, Bone element; conditions: in vivo; outline: as §1
Liver [36] = assay: Drug uptake in ICR mouse liver at 370 kBq/100 ul, iv at 60 mins by gamma-counting analysis; format: ADME, organism-based; conditions: in vivo, 1 h; outline: as §1
Blood [37] = assay: Drug uptake in ICR mouse blood at 370 kBq/100 ul, iv at 10 mins by gamma-counting analysis; format: ADME, organism-based; conditions: in vivo; outline: as §1
Brain [38] = assay: Drug uptake in ICR mouse brain at 370 kBq/100 ul, iv at 60 mins by gamma-counting analysis; format: ADME, organism-based; conditions: in vivo, 1 h; outline: as §1
Kidney [39] = assay: Drug uptake in ICR mouse kidney at 370 kBq/100 ul, iv at 2 mins by gamma-counting analysis; format: ADME, organism-based; conditions: in vivo; outline: as §1
Liver [40] = assay: Drug uptake in ICR mouse liver at 370 kBq/100 ul, iv at 10 mins by gamma-counting analysis; format: ADME, organism-based; conditions: in vivo; outline: as §1
[41] = n-Octanol-PBS buffer partition coefficient, log D of the compound at 1.5 MBq after 3 mins at pH 7.4; format: physicochemical
Outline: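 The tracer was partitioned between n-octanol and PBS by vortexing for 3 min at room temperature, then centrifuged for 5 min at 3000 rpm. Samples of the octanol (50 μL) and aqueous (500 μL) layers were counted. log D is the log of the octanol/PBS counts-per-gram ratio. The octanol layer was repartitioned until values were consistent. Measured in triplicate and repeated three times.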

Lung [42] = assay: Drug uptake in ICR mouse lung at 370 kBq/100 ul, iv at 10 mins by gamma-counting analysis; format: ADME, organism-based; conditions: in vivo; outline: as §1
Intestine [43] = assay: Drug uptake in ICR mouse intestine assessed per organ at 370 kBq/100 ul, iv at 10 mins by gamma-counting analysis; format: ADME, organism-based; conditions: in vivo; outline: as §3
Bone [44] = assay: Drug uptake in ICR mouse bone at 370 kBq/100 ul, iv at 30 mins by gamma-counting analysis; format: ADME, organism-based, Bone element; conditions: in vivo, 0.5 h; outline: as §1

## CN(C)c1ccc(-c2nc3cc(OCC[18F])ccc3o2)cn1
Bone [1]
  Drug uptake: 2.08 % ID/g
Brain [2]
  Ratio: 4.95
Stomach [3]
  Drug uptake: 2.79 %ID
Lung [4]
  Drug uptake: 1.79 % ID/g
Spleen [5]
  Drug uptake: 3.22 % ID/g
Heart [6]
  Drug uptake: 5.95 % ID/g
Lung [7]
  Drug uptake: 1.85 % ID/g
Bone [8]
  Drug uptake: 1.88 % ID/g
Heart [9]
  Drug uptake: 1.93 % ID/g
Brain [10]
  Drug uptake: 1.76 % ID/g
Brain [11]
  Drug uptake: 3.41 % ID/g
Liver [12]
  Drug uptake: 4.39 % ID/g
Brain [13]
  Drug uptake: 7.27 % ID/g
Spleen [14]
  Drug uptake: 2.02 % ID/g
Kidney [15]
  Drug uptake: 2.44 % ID/g
Intestine [16]
  Drug uptake: 8.41 %ID
Stomach [17]
  Drug uptake: 2.44 %ID
Heart [18]
  Drug uptake: 2.44 % ID/g
Brain [19]
  Drug uptake: Not Active
Kidney [20]
  Drug uptake: 3.82 % ID/g
Heart [21]
  Drug uptake: 1.83 % ID/g
Spleen [22]
  Drug uptake: 1.6 % ID/g
Lung [23]
  Drug uptake: 5.53 % ID/g
Intestine [24]
  Drug uptake: 38.88 %ID
Kidney [25]
  Drug uptake: 1.82 % ID/g
Stomach [26]
  Drug uptake: 2.55 %ID
Blood [27]
  Drug uptake: 3.57 % ID/g
Blood [28]
  Drug uptake: 1.89 % ID/g
Liver [29]
  Drug uptake: 15.7 % ID/g
Blood [30]
  Drug uptake: 2.06 % ID/g
[31]
  Ki: 2.7 nM
Intestine [32]
  Drug uptake: 37.02 %ID
Spleen [33]
  Drug uptake: 1.32 % ID/g
Stomach [34]
  Drug uptake: 2.54 %ID
Bone [35]
  Drug uptake: 1.27 % ID/g
Liver [36]
  Drug uptake: 3.19 % ID/g
Blood [37]
  Drug uptake: 2.05 % ID/g
Brain [38]
  Drug uptake: 1.47 % ID/g
Kidney [39]
  Drug uptake: 8.48 % ID/g
Liver [40]
  Drug uptake: 10.72 % ID/g
[41]
  logD at 0.05 h: 3.53
Lung [42]
  Drug uptake: 2.58 % ID/g
Intestine [43]
  Drug uptake: 21.45 %ID
Bone [44]
  Drug uptake: 1.56 % ID/g
